Active and inactive are the calls of the source.
Tests used:
Mus musculus [1] = assay: CNS toxicity in Swiss Webster mouse assessed as reduction in motor performance at 10 mg/kg, ip after 40 mins by rotarod test; assay type: organism-based; parameters: dose 10 mg/kg, route intraperitoneal; settings: in vivo
Procedure, shortened: (§1)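 Rota-rod test: 3 cm bar at 8 rpm; mice pre-selected 24 h earlier by remaining on bar for two consecutive 120 s periods; placed on rod 40 min after ip dosing; time on bar recorded up to 120 s; n = 6; one-way ANOVA with Tukey.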

Mus musculus [2] = assay: CNS toxicity in Swiss Webster mouse assessed as reduction in motor performance at 10 mg/kg, ip after 40 mins by open field test; assay type: organism-based; parameters: dose 10 mg/kg, route intraperitoneal; settings: in vivo
Procedure, shortened: (§2)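 Open-field test 40 min after ip dosing: mice placed singly in 40 × 60 × 50 cm box with 12 floor squares; squares crossed with all four paws counted over 3 min; n = 6; one-way ANOVA with Tukey.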

Mus musculus [3] = assay: Antinociceptive activity in Swiss Webster mouse assessed as inhibition of acetic acid-induced abdominal constrictions at 10 mg/kg, ip dosed 40 mins before acetic acid injection; assay type: functional, organism-based; parameters: dose 10 mg/kg; settings: Abdomen
Procedure, shortened: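 Male Swiss Webster mice dosed ip 40 min before ip acetic acid 0.8% v/v (10 mL/kg). Writhes (abdominal contraction with hind limb stretching) counted 0–30 min after injection in a glass cylinder. Mean writhing scores ± SEM, n = 10 per group; ANOVA with Tukey.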

Mus musculus [4] = assay: Antinociceptive activity in Swiss Webster mouse assessed as inhibition of formalin-induced late phase pain response at 10 mg/kg, ip dosed 40 mins before formalin injection; assay type: functional, organism-based; parameters: dose 10 mg/kg
Procedure, shortened: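 Mice acclimated 30 min, dosed ip 40 min before 20 μL 2.5% formalin sc into dorsal hind paw. Licking time of injected paw scored 10–30 min (late phase), mirror-aided observation. Mean ± SEM, n = 7−10; ANOVA with Tukey.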

Mus musculus [5] = assay: Antinociceptive activity in Swiss Webster mouse assessed as inhibition of acetic acid-induced abdominal constrictions at 25 to 100 mg/kg, ip dosed 40 mins before acetic acid injection; assay type: functional, organism-based; settings: Abdomen
Procedure, shortened: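 Male Swiss Webster mice dosed ip (5% DMSO in saline vehicle) 40 min before ip acetic acid 0.8% v/v, 10 mL/kg; writhes (abdominal contraction with hind-limb stretching) counted over 0−30 min; mean writhing score, n = 10 per group; ANOVA with Tukey.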

Mus musculus [6] = assay: Antiinflammatory activity in Swiss Webster mouse assessed as reduction in hyperalgesia at 100 mg/kg, ip dosed 40 mins before CFA injection and measured 2 to 6 hrs post CFA stimulus; assay type: functional, organism-based; parameters: dose 100 mg/kg
Procedure, shortened: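 Male Swiss Webster mice (22−28 g) given drug ip in 5% DMSO/saline (dexamethasone in 10% ethanol/saline) 40 min before 20 μL CFA (1 mg/mL heat-killed M. tuberculosis in paraffin oil/mannide monooleate) sc into right hind paw plantar region. Mechanical threshold by von Frey filaments, up−down method, at 2, 4 and 6 h; n = 6; two-way ANOVA with Bonferroni.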

Mus musculus [7] = assay: Antinociceptive activity in Swiss Webster mouse assessed as inhibition of formalin-induced late phase pain response at 25 to 100 mg/kg, ip dosed 40 mins before formalin injection; assay type: functional, organism-based
Procedure, shortened: (§3)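 Mice acclimated 30 min in chamber, dosed ip 40 min before sc injection of 20 μL 2.5% formalin into dorsal hind paw; licking time of injected paw scored 0−10 min (early phase) and 10−30 min (late phase); n = 7−10; ANOVA with Tukey.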

Mus musculus [8] = assay: Antiinflammatory activity in Swiss Webster mouse assessed as reduction in paw edema at 100 mg/kg, ip dosed 40 mins before CFA injection and measured 2 to 6 hrs post CFA stimulus; assay type: functional, organism-based; parameters: dose 100 mg/kg
Procedure, shortened: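 Male Swiss Webster mice, ip pretreatment in 5% DMSO/saline 40 min before intraplantar CFA (20 μL, 1 mg/mL heat-killed M. tuberculosis). Paw volume measured by plethysmometer before and 2, 4, 6 h after CFA; edema expressed as percent increase in paw volume; n = 6 mice/group; two-way ANOVA with Bonferroni.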

Mus musculus [9] = assay: CNS toxicity in Swiss Webster mouse assessed as effect on motor performance at 100 mg/kg, ip after 40 mins by open field test; assay type: organism-based; parameters: dose 100 mg/kg, route intraperitoneal; settings: in vivo; procedure, shortened: as §2
Mus musculus [10] = assay: Antinociceptive activity in Swiss Webster mouse assessed as increase in latency time at 100 mg/kg, ip measured after 0.5 hrs by hot plate test; assay type: functional, organism-based; parameters: dose 100 mg/kg
Procedure, shortened: (§4)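 Hot plate held at 55 ± 1 °C; male Swiss Webster mice; reaction time to hind paw licking or jumping recorded before and after ip dosing (vehicle 5% DMSO in saline); data as difference from baseline; 10 s cutoff; n = 6; two-way ANOVA with Bonferroni.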

Mus musculus [11] = assay: CNS toxicity in Swiss Webster mouse assessed as effect on motor performance at 100 mg/kg, ip after 40 mins by rotarod test; assay type: organism-based; parameters: dose 100 mg/kg, route intraperitoneal; settings: in vivo; procedure, shortened: as §1
Mus musculus [12] = assay: Antinociceptive activity in Swiss Webster mouse assessed as increase in latency time at 5 mg/kg, ip measured after 1 hr by hot plate test; assay type: functional, organism-based; parameters: dose 5 mg/kg; procedure, shortened: as §4
Mus musculus [13] = assay: Antinociceptive activity in Swiss Webster mouse assessed as inhibition of formalin-induced early phase pain response at 5 mg/kg, ip dosed 40 mins before formalin injection; assay type: functional, organism-based; parameters: dose 5 mg/kg; procedure, shortened: as §3
Mus musculus [14] = assay: Antinociceptive activity in Swiss Webster mouse assessed as inhibition of formalin-induced late phase pain response at 5 mg/kg, ip dosed 40 mins before formalin injection; assay type: functional, organism-based; parameters: dose 5 mg/kg; procedure, shortened: as §3
Mus musculus [15] = assay: Antinociceptive activity in Swiss Webster mouse assessed as increase in reaction time at 5 mg/kg, ip measured after 3 hrs by tail flick test; assay type: functional, organism-based; parameters: dose 5 mg/kg
Procedure, shortened: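 Mice habituated to restraint cylinder 20 min/day for 5 days; distal 2 cm of tail immersed in 48 ± 0.5 °C water; tail withdrawal latency measured before and after ip dosing (5% DMSO/saline vehicle); 10 s cutoff; n = 6; two-way ANOVA with Bonferroni.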

With `CN1C(=O)CN=C(c2ccccc2)c2cc(Cl)ccc21` [DIAZEPAM] the Activity (Mus musculus [1]) was “Toxic” and the Activity (Mus musculus [2]) was “Toxic”.

In the case of `COc1ccc2c(c1)c(CC(=O)O)c(C)n2C(=O)c1ccc(Cl)cc1`, the inhibition (Mus musculus [3]) was “Active” and the inhibition (Mus musculus [4]) was “Active”.

With `C[C@@]12C[C@H]3OC(=O)[C@@H]1CO[C@@]14O[C@]5([C@H]2C1=O)[C@@](O)(CC[C@H]1[C@H]4C[C@@H](O)[C@@]2(O)CC=CC(=O)[C@]12C)C(=O)O[C@@]35C` [PHYSALIN D] the inhibition (Mus musculus [5]) was “Dose-dependent effect”, the inhibition (Mus musculus [6]) was “inactive” and the inhibition (Mus musculus [7]) was “Active”. The inhibition (Mus musculus [8]) was “inactive”, the Activity (Mus musculus [9]) was “Non-toxic” and the Activity (Mus musculus [10]) was “Active”. For the same molecule, the Activity (Mus musculus [11]) was “Non-toxic”.

`CN1CC[C@]23c4c5ccc(O)c4O[C@H]2[C@@H](O)C=C[C@H]3[C@H]1C5` was tested, and the Activity (Mus musculus [12]) was “Active”, the inhibition (Mus musculus [13]) was “Active” and the inhibition (Mus musculus [14]) was “Active”. The Activity (Mus musculus [15]) was “Active”.

— ChEMBL document CHEMBL3351240, “Antinociceptive properties of physalins from Physalis angulata” (J Nat Prod, 2014)
